Source: ChEMBL document CHEMBL2203273, “Prostratin and 12-O-tetradecanoylphorbol 13-acetate are potent and selective inhibitors of Chikungunya virus replication” (J Nat Prod, 2012)

Experiments:
[1] = Selectivity index, ratio of CC50 for african green monkey Vero cells to EC50 for Chikungunya virus 899; type: toxicity, cell-based; settings: read-out: Ratio CC50/EC50
Chikungunya virus = test: Antiviral activity against Chikungunya virus 899 infected in african green monkey Vero cells assessed as inhibition of virus-induced cytopathic effect incubated for 6 to 7 days by MTS assay; type: functional, cell-based; settings: Chikungunya virus, 899, Vero
Outline: (§1)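 Serial dilutions in MEM Rega3 with 2% FCS, L-glutamine and bicarbonate, added with 4× virus dilution and Vero cells (25 000 cells/well, subcultured 1:4, grown 7 days). Incubated 6−7 days, 37 °C, 5% CO2. Read-out is 5% MTS for 1.5 h, absorbance 498 nm. Data are percent of controls, EC50 from dose–response curves. Wells with >50% protection checked microscopically for CPE or altered morphology. Multiple independent experiments.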

[2] = Cytotoxicity against african green monkey Vero cells by MTS assay; type: cell-based; settings: chlorocebus sabaeus
Outline: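 Vero cells (25 000/well) with serial compound dilutions in MEM Rega3 with 2% FCS, no virus, for 6−7 days at 37 °C, 5% CO2. Overall metabolism read by 5% MTS for 1.5 h, absorbance 498 nm. Uninfected control OD 0.6−0.8. CC50 is the concentration inhibiting metabolism by 50%, from dose–response curves. Multiple independent experiments.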

Semliki Forest virus = test: Antiviral activity against Semliki forest virus infected in african green monkey Vero cells assessed as inhibition of virus-induced cytopathic effect incubated for 6 to 7 days by MTS assay; type: functional, organism-based; outline: as §1
Sindbis virus = test: Antiviral activity against Sindbis virus HRsp infected in african green monkey Vero cells assessed as inhibition of virus-induced cytopathic effect incubated for 6 to 7 days by MTS assay; type: functional, organism-based; outline: as §1

Compound | selectivity ratio [1] | EC50 (Chikungunya virus) [µM] | CC50 [2] [µM] | EC50 (Semliki Forest virus) [µM] | EC50 (Sindbis virus) [µM]
CCCCCCCCCCCCCC(=O)O[C@@H]1[C@@H](C)[C@@]2(O)[C@@H](C=C(CO)C[C@@]3(O)C(=O)C(C)=C[C@@H]23)[C@@H]2C(C)(C)[C@]12OC(C)=O | 1.9 | 2.8 | 5.3 |  | 
CCCCCCCCCCCC(=O)O[C@@H]1[C@@H](C)[C@@]2(O)[C@@H](C(=O)C(CO)=C[C@]3(O)C(=O)C(C)=C[C@@H]23)[C@@H]2C(C)(C)[C@]12OC(C)=O [TRIGOWIIN A] | > 2.3 | 43.5 | > 100 |  | 
CC(=O)O[C@@]12C[C@@H](C)[C@@]3(O)[C@@H](C=C(CO)C[C@]4(O)C(=O)C(C)=C[C@@H]34)[C@@H]1C2(C)C [PROSTRATIN] | 30.3 | 2.6 | 79 | > 256 | > 256
CCCCCCCCCCCCCC(=O)O[C@@H]1[C@@H](C)[C@@]2(O)[C@@H](C=C(CO)C[C@]3(O)C(=O)C(C)=C[C@@H]23)[C@@H]2C(C)(C)[C@]12OC(C)=O [PHORBOL MYRISTATE ACETATE] | 1960 | 0.0029 | 5.7 | > 162 | 2.2
CC1=C[C@H]2[C@@]3(O)[C@H](C)[C@@H](O)[C@]4(O)[C@H]([C@@H]3C=C(CO)C[C@]2(O)C1=O)C4(C)C [PHORBOL] | > 1 | > 343 | > 343 | > 274 | > 274
CCN(CC)CCCC(C)Nc1ccnc2cc(Cl)ccc12 (stereo not given) [CHLOROQUINE] |  | 11 | 89 | 14 | 11
